{"source": "ChEMBL document CHEMBL4364279", "about": "“Design, synthesis, in-silico and biological evaluation of novel chalcone-O-carbamate derivatives as multifunctional agents for the treatment of Alzheimer's disease” (Eur J Med Chem, 2019)", "key": {"[1]": {"target": "T1, Amine oxidase [flavin-containing] A (Homo sapiens, UniProt P21397)", "T1 sequence (P21397 whole entry)": "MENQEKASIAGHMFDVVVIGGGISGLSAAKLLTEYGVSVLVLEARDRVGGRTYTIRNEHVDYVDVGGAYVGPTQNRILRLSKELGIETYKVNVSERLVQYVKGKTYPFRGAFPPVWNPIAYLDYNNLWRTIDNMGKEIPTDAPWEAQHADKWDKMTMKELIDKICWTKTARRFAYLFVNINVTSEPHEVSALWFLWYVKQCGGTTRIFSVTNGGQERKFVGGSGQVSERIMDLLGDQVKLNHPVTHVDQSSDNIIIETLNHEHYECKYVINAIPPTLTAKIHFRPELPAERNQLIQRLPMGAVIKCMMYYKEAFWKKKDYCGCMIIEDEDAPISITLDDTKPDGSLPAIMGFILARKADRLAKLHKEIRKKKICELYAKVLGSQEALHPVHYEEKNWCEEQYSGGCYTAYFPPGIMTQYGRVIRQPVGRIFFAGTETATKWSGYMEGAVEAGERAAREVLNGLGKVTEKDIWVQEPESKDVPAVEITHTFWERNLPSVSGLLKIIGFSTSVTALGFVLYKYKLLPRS", "test": "Inhibition of recombinant human MAO-A expressed in baculovirus infected BTI insect cells at 12.5 uM using kynuramine as substrate measured after 30 mins by fluorescence based assay relative to control", "conditions": "0.5 h"}, "PC-12": {"tested_on": "PC-12", "test": "Neuroprotective activity against H2O2-induced cell death in rat PC12 cells assessed as cell viability at 10 uM pretreated for 2 hrs followed by H2O2 addition measured after 30 mins by MTT assay (reference value: 49.6%)", "type": "functional", "conditions": "read-out: Activity"}, "Mus musculus": {"tested_on": "Mus musculus", "test": "Reversal of scopolamine-induced memory cognitive memory impairment in Kunming mouse assessed as change in spontaneous alteration behavior at 7.8 mg/kg, ig pretreated for 30 mins followed by scopolamine challenge and after 30 mins by Y-maze test (reference value: 45.6%)", "type": "functional"}, "[2]": {"target": "Cholinesterase (Equus caballus) (UniProt P81908)", "sequence (P81908 whole entry)": "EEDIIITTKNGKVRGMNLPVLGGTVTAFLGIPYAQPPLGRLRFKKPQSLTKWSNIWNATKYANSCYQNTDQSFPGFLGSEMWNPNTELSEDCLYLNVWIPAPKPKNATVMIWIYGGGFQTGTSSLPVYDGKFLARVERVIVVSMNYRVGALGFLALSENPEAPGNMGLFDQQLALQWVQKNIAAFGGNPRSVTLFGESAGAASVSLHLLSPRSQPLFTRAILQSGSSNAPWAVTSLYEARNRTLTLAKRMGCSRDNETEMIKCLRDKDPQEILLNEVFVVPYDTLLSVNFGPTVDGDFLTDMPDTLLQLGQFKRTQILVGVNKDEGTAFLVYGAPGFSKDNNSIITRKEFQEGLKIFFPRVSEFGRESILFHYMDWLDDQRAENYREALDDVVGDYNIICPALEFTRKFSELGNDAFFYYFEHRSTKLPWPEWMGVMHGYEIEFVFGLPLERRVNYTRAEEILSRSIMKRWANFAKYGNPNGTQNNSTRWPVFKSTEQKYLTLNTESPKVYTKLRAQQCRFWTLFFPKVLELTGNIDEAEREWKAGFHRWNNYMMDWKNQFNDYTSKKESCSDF", "test": "Reversible inhibition of equine serum BuChE assessed as enzyme activity at 0.1 times IC50 using butyrylthiocholine iodide as substrate by Ellman's method relative to control", "set-up": "scale not given: the % may be the effect or the level left", "how_it_was_run": "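Reversibility tested by recovery of equine serum BuChE activity after dilution of inhibitor, with activity monitored over time up to 240 min by the Ellman method (DTNB read at 412 nm). Activity expressed relative to untreated control. Three independent experiments.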"}, "[3]": {"target": "Cholinesterase (Homo sapiens) (UniProt P06276)", "sequence (P06276 whole entry)": "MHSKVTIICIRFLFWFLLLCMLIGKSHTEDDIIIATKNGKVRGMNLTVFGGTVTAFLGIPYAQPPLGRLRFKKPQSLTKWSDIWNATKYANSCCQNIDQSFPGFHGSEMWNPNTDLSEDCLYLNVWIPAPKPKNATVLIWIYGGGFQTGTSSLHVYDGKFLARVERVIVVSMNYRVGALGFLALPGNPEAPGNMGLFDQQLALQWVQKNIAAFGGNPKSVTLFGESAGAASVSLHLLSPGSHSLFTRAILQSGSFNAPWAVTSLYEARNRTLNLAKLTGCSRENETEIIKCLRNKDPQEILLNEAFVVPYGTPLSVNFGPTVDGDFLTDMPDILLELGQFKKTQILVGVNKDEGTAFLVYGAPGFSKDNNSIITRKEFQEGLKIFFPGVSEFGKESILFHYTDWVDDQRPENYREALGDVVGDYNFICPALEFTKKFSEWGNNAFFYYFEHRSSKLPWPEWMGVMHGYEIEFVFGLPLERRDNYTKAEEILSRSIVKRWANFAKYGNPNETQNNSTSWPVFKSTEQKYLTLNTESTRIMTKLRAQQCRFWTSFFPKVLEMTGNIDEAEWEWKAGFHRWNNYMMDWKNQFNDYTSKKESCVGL", "test": "Reversible competitive inhibition of BuChE (unknown origin) assessed as […] at 1 to 6 uM using butyrylthiocholine iodide as susbtrate"}, "[4]": {"test": "Inhibition of Cu2+-induced amyloid beta (1 to 42 residues) (unknown origin) aggregation at 25 uM after 24 hrs by thioflavin-T based fluorescence assay relative to control", "how_it_was_run": "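Aβ1-42 (25 µM) and Cu2+ (25 µM) incubated at 37 °C for 24 h with or without compound (25 µM). ThT (5 µM in 50 mM glycine-NaOH, pH 8.5) then added; fluorescence read at ex 446/em 490 nm. Inhibition = (1−IFi/IFc)×100 after background subtraction. Three independent experiments.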"}, "[5]": {"test": "Metal chelating activity of the compound assessed as formation of Al3+-compound complex by measuring red shift in maximum absorption at 37.5 uM after 30 mins by UV-vis absorption spectra analysis (reference value: 359 nanometer)", "how_it_was_run": "(§1)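 Metal binding examined by plate-reader absorbance scan using CuCl2, ZnCl2, AlCl3, FeSO4, CuCl and Fe(NO3)3 as metal sources.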"}, "[6]": {"target": "Cholinesterase (Equus caballus) (UniProt P81908)", "test": "Reversible inhibition of equine serum BuChE assessed as enzyme activity at IC50 using butyrylthiocholine iodide as substrate by Ellman's method relative to control", "set-up": "scale not given: the % may be the effect or the level left"}, "[7]": {"test": "Metal chelating activity of the compound assessed as formation of Fe2+-compound complex at 37.5 uM after 30 mins by UV-vis absorption spectra analysis", "how_it_was_run": "as §1"}, "[8]": {"test": "Metal chelating activity assessed as mole fraction of compound required to show 1:1 stoichiometry for compound-Cu2+ complex at 37.5 uM after 30 mins by UV spectrometry method", "how_it_was_run": "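Molar-ratio method: a methanol solution of compound (final 37.5 µM) titrated with ascending amounts of CuCl2, with absorbance followed at 426 nm by plate reader.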"}, "[9]": {"test": "Disaggregation of Cu2+ induced preformed fibrils of amyloid beta (1 to 42) (unknown origin) at 25 uM preincubated with Cu2+ for 24 hrs followed by compound addition and measured after 24 hrs by thioflavin-T based fluorescence assay relative to control", "how_it_was_run": "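Aβ1-42 (25 µM) and Cu2+ (25 µM) preincubated at 37 °C for 24 h, then compound (25 µM) added and incubated a further 24 h at 37 °C. ThT (5 µM in 50 mM glycine-NaOH, pH 8.5) added; fluorescence at ex 446/em 490 nm, background subtracted, % vs no-compound control. Three independent experiments.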"}, "[10]": {"test": "Metal chelating activity of the compound assessed as formation of Zn2+-compound complex at 37.5 uM after 30 mins by UV-vis absorption spectra analysis", "how_it_was_run": "as §1"}, "[11]": {"test": "Antioxidant activity assessed as trolox equivalents of AAPH radical scavenging activity preincubated for 15 mins followed by AAPH addition and measured every minute for 90 mins by ORAC-FL assay", "type": "functional"}, "[12]": {"target": "T2, Amine oxidase [flavin-containing] B (Homo sapiens, UniProt P27338)", "T2 sequence (P27338 whole entry)": "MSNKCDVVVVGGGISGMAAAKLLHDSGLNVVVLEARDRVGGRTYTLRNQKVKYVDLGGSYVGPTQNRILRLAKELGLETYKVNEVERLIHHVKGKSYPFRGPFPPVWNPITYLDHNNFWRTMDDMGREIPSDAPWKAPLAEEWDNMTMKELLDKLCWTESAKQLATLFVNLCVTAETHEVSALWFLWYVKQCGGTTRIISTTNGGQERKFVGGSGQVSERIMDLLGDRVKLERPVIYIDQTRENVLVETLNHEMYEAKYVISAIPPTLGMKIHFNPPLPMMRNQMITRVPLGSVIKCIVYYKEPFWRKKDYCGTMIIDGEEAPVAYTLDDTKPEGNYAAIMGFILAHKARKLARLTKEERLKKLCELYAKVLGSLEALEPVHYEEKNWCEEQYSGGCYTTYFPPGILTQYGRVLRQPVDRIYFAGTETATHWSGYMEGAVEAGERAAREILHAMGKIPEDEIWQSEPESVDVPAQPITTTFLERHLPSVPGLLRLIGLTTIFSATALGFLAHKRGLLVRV", "test": "biochemical", "type": "cell-based"}, "[13]": {"test": "Metal chelating activity of the compound assessed as formation of Cu2+-compound complex by measuring red shift in maximum absorption at 37.5 uM after 30 mins by UV-vis absorption spectra analysis (reference value: 359 nanometer)", "how_it_was_run": "as §1"}, "in vitro": {"test": "in vitro", "conditions": "PAMPA, pH 7.4"}, "[14]": {"target": "Acetylcholinesterase (AChE) (Electrophorus electricus, UniProt O42275)", "sequence (O42275 whole entry)": "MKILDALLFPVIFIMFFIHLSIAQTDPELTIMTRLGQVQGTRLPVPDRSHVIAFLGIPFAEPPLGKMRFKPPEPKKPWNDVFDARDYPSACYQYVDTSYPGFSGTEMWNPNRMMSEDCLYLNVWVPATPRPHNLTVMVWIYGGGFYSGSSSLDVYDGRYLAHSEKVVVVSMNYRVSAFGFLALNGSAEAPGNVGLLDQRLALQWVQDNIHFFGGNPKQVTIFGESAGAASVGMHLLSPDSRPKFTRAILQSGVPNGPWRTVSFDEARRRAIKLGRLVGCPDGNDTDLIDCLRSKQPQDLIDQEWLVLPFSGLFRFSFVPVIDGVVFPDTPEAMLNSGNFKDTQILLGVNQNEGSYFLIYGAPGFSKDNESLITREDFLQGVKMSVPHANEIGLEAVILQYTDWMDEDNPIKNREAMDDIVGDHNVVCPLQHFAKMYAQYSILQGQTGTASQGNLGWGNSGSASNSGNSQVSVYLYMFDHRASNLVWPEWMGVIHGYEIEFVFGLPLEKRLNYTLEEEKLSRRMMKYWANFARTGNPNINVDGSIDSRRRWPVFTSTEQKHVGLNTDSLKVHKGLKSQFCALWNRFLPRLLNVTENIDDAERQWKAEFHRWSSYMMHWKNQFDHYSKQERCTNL", "test": "Inhibition of electric eel AChE at 25 uM using acetylthiocholine iodide as substrate incubated for 15 mins by Ellman's method relative to control", "conditions": "electric eel acetylcholinesterase (isolated enzyme), probe acetylthiocholine iodide"}}, "note": "Calls of active or inactive are those of the source. The rule behind the calls is not given here."}
{"molecule": "CCN(C)C(=O)Oc1cccc(/C=C/C(=O)c2ccccc2O)c1", "values": [{"measurement": "inhibition at 12.5 µM", "setting": "[1]", "result": 16.4, "unit": "%"}, {"measurement": "viability at 10 µM", "setting": "PC-12", "result": 78.3, "unit": "%"}, {"measurement": "Activity", "setting": "Mus musculus", "result": 65.1, "unit": "%"}, {"measurement": "Activity", "setting": "[2]", "result": 50.8, "unit": "%"}, {"measurement": "inhibition", "setting": "[3]", "result": "Active"}, {"measurement": "inhibition", "setting": "[4]", "result": 78.3, "unit": "%"}, {"measurement": "Activity", "setting": "[5]", "result": 428, "unit": "nm"}, {"measurement": "Activity", "setting": "[6]", "result": 50.1, "unit": "%"}, {"measurement": "Activity", "setting": "[7]", "result": "inactive"}, {"measurement": "Activity", "setting": "[8]", "result": 0.97, "unit": "molar ratio"}, {"measurement": "Activity", "setting": "[9]", "result": 83.1, "unit": "%"}, {"measurement": "Activity", "setting": "[10]", "result": "inactive"}, {"measurement": "Activity", "setting": "[11]", "result": 1.3, "unit": "µMequiv/µM"}, {"measurement": "IC50", "setting": "[12]", "result": 1300, "unit": "nM"}, {"measurement": "Activity", "setting": "[13]", "result": 435, "unit": "nm"}, {"measurement": "Papp at 100 ug/ml", "setting": "in vitro", "result": 15.7, "unit": "×10⁻⁶ cm/s"}, {"measurement": "inhibition at 0.25 h, 25 µM", "setting": "[14]", "result": 26.2, "unit": "%"}]}
